Experimental data: ChEMBL document CHEMBL1128673, “Conformationally constrained phosphotyrosyl mimetics designed as monomeric Src homology 2 domain inhibitors” (J Med Chem, 1995)

How the values were obtained:
[1] = target: Tyrosine-protein kinase Lck (Homo sapiens) (UniProt P06239); test: In vitro binding to p56 Lck SH2 domain
How it was run: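 Lck SH2 domain as a GST fusion (0.5–1.0 μM, Bradford) with 35 fmol (67 nCi) [125I]Bolton–Hunter hmT pY324 phosphopeptide and varying unlabelled pTyr analogue in 20 mM Tris-HCl, 250 mM NaCl, 0.1% BSA, 10 mM DTT, pH 7.4. Complexes were captured on glutathione-agarose overnight at 22 °C, pelleted at 12000g for 5 min, and unwashed pellets gamma-counted.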

[2] = target: T1, Tyrosine-protein phosphatase non-receptor type 11 (Homo sapiens) (UniProt Q06124); test: In vitro binding to SH-PTP2-N (SHP-2) SH2 domain
T1 sequence (whole entry): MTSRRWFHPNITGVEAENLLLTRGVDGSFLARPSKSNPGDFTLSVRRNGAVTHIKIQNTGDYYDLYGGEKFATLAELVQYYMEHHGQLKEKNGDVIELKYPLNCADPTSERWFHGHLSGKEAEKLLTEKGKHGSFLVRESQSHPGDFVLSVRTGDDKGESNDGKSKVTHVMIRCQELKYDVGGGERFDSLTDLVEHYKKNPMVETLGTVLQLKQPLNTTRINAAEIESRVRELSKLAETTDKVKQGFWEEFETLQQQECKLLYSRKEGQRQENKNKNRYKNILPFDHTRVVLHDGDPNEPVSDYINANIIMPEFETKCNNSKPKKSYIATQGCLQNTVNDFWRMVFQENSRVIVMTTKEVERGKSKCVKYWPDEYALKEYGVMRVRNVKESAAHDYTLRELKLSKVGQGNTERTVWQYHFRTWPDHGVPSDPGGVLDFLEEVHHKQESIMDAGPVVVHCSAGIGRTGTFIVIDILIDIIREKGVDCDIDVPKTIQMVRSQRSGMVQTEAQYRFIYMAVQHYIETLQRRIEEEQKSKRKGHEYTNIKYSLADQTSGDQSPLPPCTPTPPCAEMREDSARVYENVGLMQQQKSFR
How it was run: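 SH-PTP2 N-terminal SH2 domain as a GST fusion (0.5–1.0 μM, Bradford) was mixed with 35 fmol (67 nCi) [125I]Bolton–Hunter IRS-1 pY1172 phosphopeptide and varying unlabelled pTyr analogue in 20 mM Tris-HCl, 250 mM NaCl, 0.1% BSA, 10 mM DTT, pH 7.4. Glutathione-agarose pull-down ran overnight at 22 °C, then 12000g for 5 min, with gamma counting of unwashed pellets.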

[3] = In vitro binding to Phospholipase C-gamma SH2 domain
How it was run: (§1)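 Competition binding used GST fusion of the PLCγ C-terminal SH2 domain (0.5–1.0 μM, Bradford) with 35 fmol (67 nCi) [125I]Bolton–Hunter-labelled PDGF pY1021 phosphopeptide plus varying unlabelled pTyr analogue. Buffer was 20 mM Tris-HCl, 250 mM NaCl, 0.1% BSA, 10 mM DTT, pH 7.4. Glutathione-agarose capture ran overnight at 22 °C with mixing, then 12000g for 5 min; pellet 125I was gamma-counted.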

[4] = In vitro binding to p85-C SH2 domain
How it was run: as §1, with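 “GST” for “Competition binding used GST”, “p85 PI-3 kinase” for “PLCγ”, “IRS-1 pY628” for “PDGF pY1021”, “and” for “plus”, “analogue in” for “analogue. Buffer was”, “°C,” for “°C with mixing,”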

[5] = target: Proto-oncogene tyrosine-protein kinase Src (Homo sapiens) (UniProt P12931); test: In vitro binding to Src SH2 domain
[6] = target: Growth factor receptor-bound protein 2 (Homo sapiens) (UniProt P62993); test: In vitro binding to Growth factor receptor bound protein 2
How it was run: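 GST–Grb2 SH2 fusion (0.5–1.0 μM, Bradford-estimated) with 35 fmol (67 nCi) [125I]Bolton–Hunter-labelled Shc pY317 phosphopeptide and varying unlabelled pTyr analogue in 20 mM Tris-HCl, 250 mM NaCl, 0.1% BSA, 10 mM DTT, pH 7.4. Glutathione-agarose was added, then overnight at 22 °C with mixing. After centrifugation at 12000g for 5 min, unwashed pellet radioactivity was gamma-counted.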

Tyrosine-protein kinase Lck (Homo sapiens), sequence (P06239 2-509 limits assumed): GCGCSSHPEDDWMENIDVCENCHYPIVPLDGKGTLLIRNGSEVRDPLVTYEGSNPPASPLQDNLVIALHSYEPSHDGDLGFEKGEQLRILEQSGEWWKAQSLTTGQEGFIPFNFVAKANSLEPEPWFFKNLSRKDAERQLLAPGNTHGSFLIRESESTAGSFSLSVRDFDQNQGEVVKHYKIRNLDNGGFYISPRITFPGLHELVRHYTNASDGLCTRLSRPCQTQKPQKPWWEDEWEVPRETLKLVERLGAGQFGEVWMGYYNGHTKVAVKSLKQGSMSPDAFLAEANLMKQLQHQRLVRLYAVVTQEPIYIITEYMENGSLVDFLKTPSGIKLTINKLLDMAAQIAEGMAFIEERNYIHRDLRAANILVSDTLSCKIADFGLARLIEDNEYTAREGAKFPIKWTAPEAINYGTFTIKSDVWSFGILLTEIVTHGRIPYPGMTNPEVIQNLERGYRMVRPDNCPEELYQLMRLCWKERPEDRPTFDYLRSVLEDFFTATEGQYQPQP
Proto-oncogene tyrosine-protein kinase Src (Homo sapiens), sequence (P12931 2-536 limits assumed): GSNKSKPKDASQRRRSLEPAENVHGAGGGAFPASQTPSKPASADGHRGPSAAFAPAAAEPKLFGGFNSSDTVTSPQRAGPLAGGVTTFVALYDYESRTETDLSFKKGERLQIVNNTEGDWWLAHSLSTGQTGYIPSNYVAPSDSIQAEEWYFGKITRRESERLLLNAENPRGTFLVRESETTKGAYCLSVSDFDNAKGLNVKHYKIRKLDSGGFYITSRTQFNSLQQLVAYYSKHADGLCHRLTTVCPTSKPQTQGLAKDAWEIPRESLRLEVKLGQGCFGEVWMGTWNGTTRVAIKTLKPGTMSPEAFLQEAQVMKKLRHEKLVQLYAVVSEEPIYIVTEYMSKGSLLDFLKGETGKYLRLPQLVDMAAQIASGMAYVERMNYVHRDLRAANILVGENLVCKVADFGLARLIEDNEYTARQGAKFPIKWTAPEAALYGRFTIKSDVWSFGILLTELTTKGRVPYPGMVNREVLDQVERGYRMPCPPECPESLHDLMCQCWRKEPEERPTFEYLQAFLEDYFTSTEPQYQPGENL
Growth factor receptor-bound protein 2 (Homo sapiens), sequence (P62993 whole entry, looked up, the tested form may be a part): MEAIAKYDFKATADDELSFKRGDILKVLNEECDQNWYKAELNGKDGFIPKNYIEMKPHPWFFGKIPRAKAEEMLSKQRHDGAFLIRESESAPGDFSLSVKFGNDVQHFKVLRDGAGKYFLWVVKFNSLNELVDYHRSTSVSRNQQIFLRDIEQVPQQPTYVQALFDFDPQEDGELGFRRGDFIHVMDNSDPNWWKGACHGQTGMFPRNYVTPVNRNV

SMILES	ID50 [1] [µM]	ID50 [2] [µM]	ID50 [3] [µM]	ID50 [4] [µM]	ID50 [5] [µM]	ID50 [6] [µM]
CC(=O)N[C@H](C(N)=O)[C@@H]1CCc2cc(OP(=O)(O)O)ccc21 (racemic)	> 3000	> 3000	> 3000	1500	> 3000	> 3000
CC(=O)N1CC2Cc3cc(O)ccc3C(C)(C2)C1 (racemic)	> 6000	> 3000	> 6000	> 5000	> 6000	–
CC(=O)N[C@H](C(N)=O)[C@H]1CCc2cc(OP(=O)(O)O)ccc21 (racemic)	1500	> 3000	> 3000	1500	> 3000	> 3000
CC(=O)N1CC2Cc3cc(OP(=O)(O)O)ccc3C(C)(C2)C1 (racemic)	> 3000	> 3000	> 3000	1300	900	–
CC(=O)N[C@@H](Cc1ccc(OP(=O)(O)O)cc1)C(N)=O	> 3000	> 3000	400	1500	1000	–
N[C@@H](Cc1ccc(OP(=O)(O)O)cc1)C(=O)O	5000	> 33000	2300	3500	3500	6200
